The source of these data is ChEMBL document CHEMBL1135756, “Solid phase synthesis and evaluation of Tyr-Tic-Phe-Phe(p-NHCOCH(2)Br) ([Phe(p-bromoacetamide)(4)]TIPP), a potent affinity label for delta opioid receptors” (J Med Chem, 2002).

For one test, the target named is Mu-type opioid receptor (Rattus norvegicus, UniProt P33535). The test can be described thus: Inhibitory activity against Opioid receptor mu 1 using [3H]DAMGO.
The target of test [1] is T1, Delta-type opioid receptor (Mus musculus, UniProt P32300). The test can be described thus: Binding affinity towards Opioid receptor delta 1. An outline of the steps:
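Competition binding against [³H]DPDPE on membranes of CHO cells stably transfected with cloned δ opioid receptors, under standard (equilibrium) conditions. The IC₅₀ is displacement of radioligand, averaged over 3–7 independent determinations ± SEM.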

Test [2] addresses T1, Delta-type opioid receptor. As to the kind of experiment: Inhibitory activity against Opioid receptor delta 1 using [3H]DPDPE. The method, boiled down:
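Competition binding on membranes of CHO cells stably transfected with cloned δ opioid receptors, using [³H]DPDPE as radioligand under standard (equilibrium) conditions. IC50 is the mean ± SEM of 3–7 independent determinations.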

Test [3] concerns the target Kappa-type opioid receptor (Cavia porcellus, UniProt P41144). The test can be described thus: Inhibitory activity against Opioid receptor kappa 1 using [3H]diprenorphine.
Test [4] concerns the target Delta-type opioid receptor (Mus musculus) (UniProt P32300). The test can be described thus: Inhibition of cyclic adenosine 3',5'-monophosphate (cAMP) formation by recombinant Opioid receptor delta 1 in adenylyl cyclase assay. The class given is functional. Conditions: concentration not given here.

pIC50, pKi: −log10 of the molar value. Non-standard residues stand in square brackets, D forms with d. Residues, ends and D or L forms follow the SMILES beside them. *: point of attachment. Phe(4-NH2) = Nc1ccc(C[C@H](N)C(=O)O)cc1; Tic = O=C(O)[C@@H]1Cc2ccccc2CN1; BrAc = O=C(CBr)*

Mu-type opioid receptor, sequence (P33535 whole entry): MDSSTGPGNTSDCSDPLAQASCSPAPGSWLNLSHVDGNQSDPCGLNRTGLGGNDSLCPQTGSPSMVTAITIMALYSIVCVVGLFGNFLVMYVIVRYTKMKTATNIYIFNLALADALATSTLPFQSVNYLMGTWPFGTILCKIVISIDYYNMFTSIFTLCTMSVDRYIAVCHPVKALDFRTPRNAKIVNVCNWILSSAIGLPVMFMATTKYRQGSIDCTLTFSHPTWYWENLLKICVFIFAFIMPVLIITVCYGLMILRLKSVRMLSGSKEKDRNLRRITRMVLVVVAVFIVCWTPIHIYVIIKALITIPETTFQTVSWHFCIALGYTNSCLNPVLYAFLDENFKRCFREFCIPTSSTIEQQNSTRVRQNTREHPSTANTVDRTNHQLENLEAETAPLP
T1 sequence (P32300 whole entry): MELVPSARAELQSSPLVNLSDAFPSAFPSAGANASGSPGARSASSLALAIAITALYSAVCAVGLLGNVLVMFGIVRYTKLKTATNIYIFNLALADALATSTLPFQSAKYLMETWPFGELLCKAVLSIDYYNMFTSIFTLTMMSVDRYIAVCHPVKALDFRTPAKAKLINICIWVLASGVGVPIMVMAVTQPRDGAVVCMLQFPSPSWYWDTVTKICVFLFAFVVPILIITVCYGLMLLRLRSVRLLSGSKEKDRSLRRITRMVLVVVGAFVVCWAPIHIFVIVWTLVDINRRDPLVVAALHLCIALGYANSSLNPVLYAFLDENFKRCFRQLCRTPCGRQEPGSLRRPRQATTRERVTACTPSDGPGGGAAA
Kappa-type opioid receptor, sequence (P41144 whole entry): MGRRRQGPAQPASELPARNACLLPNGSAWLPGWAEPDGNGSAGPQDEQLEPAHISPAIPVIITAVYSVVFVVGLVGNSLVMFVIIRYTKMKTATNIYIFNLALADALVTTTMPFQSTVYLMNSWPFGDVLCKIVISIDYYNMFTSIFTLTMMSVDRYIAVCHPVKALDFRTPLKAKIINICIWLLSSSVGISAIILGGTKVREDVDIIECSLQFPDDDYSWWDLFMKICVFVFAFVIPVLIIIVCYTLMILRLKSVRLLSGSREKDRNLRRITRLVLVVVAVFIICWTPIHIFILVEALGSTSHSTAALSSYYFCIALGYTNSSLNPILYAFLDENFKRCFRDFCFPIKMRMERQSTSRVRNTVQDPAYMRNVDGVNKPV
Delta-type opioid receptor (Mus musculus), sequence (P32300 whole entry): as the sequence (P32300 whole entry) above

Regarding `N[C@@H](Cc1ccc(O)cc1)C(=O)N1Cc2ccccc2C[C@H]1C(=O)N[C@@H](Cc1ccccc1)C(=O)N[C@@H](Cc1ccccc1)C(=O)O` (H-Y[Tic]FF-OH), the pIC50 at Mu-type opioid receptor is 5.00; in test [2] it was 7.85. In addition, the negative-log Ki (pKi) in test [1] is 8.91.
In the case of `N[C@@H](Cc1ccc(O)cc1)C(=O)N1Cc2ccccc2C[C@H]1C(=O)N[C@@H](Cc1ccccc1)C(=O)N[C@@H](Cc1ccc(NC(=O)CBr)cc1)C(=O)O` (H-Y[Tic]F[Phe(4-NH2)](BrAc)-OH), the results for the pIC50 (in test [3]; on Mu-type opioid receptor; in test [2]) were under 5.00, under 5.27 and 8.27, respectively. The inhibition in test [4] is 65%.
For the compound `Nc1ccc(C[C@H](NC(=O)[C@H](Cc2ccccc2)NC(=O)[C@@H]2Cc3ccccc3CN2C(=O)[C@@H](N)Cc2ccc(O)cc2)C(=O)O)cc1` (H-Y[Tic]F[Phe(4-NH2)]-OH), the pIC50 is under 5.00 in test [3], under 5.00 at Mu-type opioid receptor and 7.70 in test [2].
Consider `N[C@@H](Cc1ccc(O)cc1)C(=O)N1Cc2ccccc2C[C@H]1C(=O)N[C@@H](Cc1ccc(NC(=O)CBr)cc1)C(=O)N[C@@H](Cc1ccccc1)C(=O)O` (H-Y[Tic][Phe(4-NH2)](BrAc)F-OH), for which the pIC50 against Mu-type opioid receptor was under 5.00; in test [2] it was 7.19.
With `Nc1ccc(C[C@H](NC(=O)[C@@H]2Cc3ccccc3CN2C(=O)[C@@H](N)Cc2ccc(O)cc2)C(=O)N[C@@H](Cc2ccccc2)C(=O)O)cc1` (H-Y[Tic][Phe(4-NH2)]F-OH), the pIC50 at Mu-type opioid receptor was under 5.00; in test [2], 7.44.
